From ChEMBL document CHEMBL1154766, “Synthesis and biological evaluation of new podophyllic aldehyde derivatives with cytotoxic and apoptosis-inducing activities” (2010)
Calls of active or inactive are those of the source. The rule behind the calls is not given here.

What was measured:
MDA-MB-231 = experiment: Cytotoxicity against human MDA-MB-231 cells after 72 hrs by SRB assay; assay type: functional; conditions: MDA-MB-231, 72 h
Summary of the method: (§1)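 SRB growth assay: 5 × 10³ cells/well in RPMI, attached 18 h drug-free, then compound added in DMSO/H₂O 3:7 for 72 h. Fixed with cold 50% TCA 60 min at 4 °C, stained 0.4% SRB in 1% acetic acid 10 min, bound dye solubilized in Tris, OD 490 nm. GI50 from 100[(T−T0)/(C−T0)] = 50; mean of triplicates.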

A549 = experiment: Cytotoxicity against human A549 cells after 72 hrs by SRB assay; assay type: functional; conditions: A549, 72 h; summary of the method: as §1
HT-29 [1] = experiment: Cytotoxicity against human HT-29 cells after 72 hrs by SRB assay; assay type: functional; conditions: HT-29, 72 h; summary of the method: as §1
HT-29 [2] = experiment: Induction of apoptosis in human HT-29 cells assessed as accumulation at subG1 phase at 1 uM after 24 hrs by flow cytometry; assay type: functional
Summary of the method: (§2)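 HT-29 cells incubated at 1 μM for 24, 48 or 72 h alongside untreated controls. (3-5) × 10⁵ cells fixed overnight in 70% ethanol at 4 °C, PBS-washed three times, then treated 1 h at room temperature with 1 mg/mL RNase A and 20 μg/mL propidium iodide. DNA content read by flow cytometry; apoptosis taken as % cells in sub-G1 peak. Representative of three independent experiments.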

HT-29 [3] = experiment: Cell cycle arrest in human HT-29 cells assessed as accumulation at G0/G1 phase at 1 uM after 24 hrs by flow cytometry; assay type: functional; summary of the method: as §2
HT-29 [4] = experiment: Cell cycle arrest in human HT-29 cells assessed as accumulation at S phase at 1 uM after 24 hrs by flow cytometry; assay type: functional; summary of the method: as §2
HT-29 [5] = experiment: Cell cycle arrest in human HT-29 cells assessed as accumulation at G2/M phase at 1 uM after 24 hrs by flow cytometry; assay type: functional; summary of the method: as §2
HT-29 [6] = experiment: Induction of apoptosis in human HT-29 cells assessed as accumulation at subG1 phase at 1 uM after 48 hrs by flow cytometry; assay type: functional; summary of the method: as §2
HT-29 [7] = experiment: Cell cycle arrest in human HT-29 cells assessed as accumulation at G0/G1 phase at 1 uM after 48 hrs by flow cytometry; assay type: functional; summary of the method: as §2
HT-29 [8] = experiment: Cell cycle arrest in human HT-29 cells assessed as accumulation at S phase at 1 uM after 48 hrs by flow cytometry; assay type: functional; summary of the method: as §2
HT-29 [9] = experiment: Cell cycle arrest in human HT-29 cells assessed as accumulation at G2/M phase at 1 uM after 48 hrs by flow cytometry; assay type: functional; summary of the method: as §2
HT-29 [10] = experiment: Induction of apoptosis in human HT-29 cells assessed as accumulation at subG1 phase at 1 uM after 72 hrs by flow cytometry; assay type: functional; summary of the method: as §2
HT-29 [11] = experiment: Cell cycle arrest in human HT-29 cells assessed as accumulation at G0/G1 phase at 1 uM after 72 hrs by flow cytometry; assay type: functional; summary of the method: as §2
HT-29 [12] = experiment: Cell cycle arrest in human HT-29 cells assessed as accumulation at S phase at 1 uM after 72 hrs by flow cytometry; assay type: functional; summary of the method: as §2
HT-29 [13] = experiment: Cell cycle arrest in human HT-29 cells assessed as accumulation at G2/M phase at 1 uM after 72 hrs by flow cytometry; assay type: functional; summary of the method: as §2
HT-29 [14] = experiment: Induction of microtubule disruption in human HT-29 cells at 1 uM after 24 hrs; assay type: cell-based
Summary of the method: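 HT-29 cells on poly-L-lysine coverslips exposed to 1 μM for 24 h, washed in HPEM (pH 6.6), fixed with 4% paraformaldehyde 15 min, permeabilized with 0.5% Triton X-100. Anti-α-tubulin mouse monoclonal (1:150, 1 h) then CY3 anti-mouse IgG (1 h, 4 °C); nuclei DAPI-stained; imaged by confocal microscopy. Representative of at least three experiments.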

| SMILES | GI50 (MDA-MB-231) [nM] | GI50 (A549) [nM] | GI50 (HT-29 [1]) [nM] | Activity (HT-29 [2]) [%] | Activity (HT-29 [3]) [%] | Activity (HT-29 [4]) [%] | Activity (HT-29 [5]) [%] | Activity (HT-29 [6]) [%] | Activity (HT-29 [7]) [%] | Activity (HT-29 [8]) [%] | Activity (HT-29 [9]) [%] | Activity (HT-29 [10]) [%] | Activity (HT-29 [11]) [%] | Activity (HT-29 [12]) [%] | Activity (HT-29 [13]) [%] | Activity (HT-29 [14]) |
| --- | --- | --- | --- | --- | --- | --- | --- | --- | --- | --- | --- | --- | --- | --- | --- | --- |
| COc1cc(COC(=O)[C@@H]2C(C=O)=Cc3cc4c(cc3[C@H]2c2cc(OC)c(OC)c(OC)c2)OCO4)cc(OC)c1OC | 42 | 34 | 20 | 0.5 | 0.9 | 1.1 | 97.5 | 8.6 | 6.8 | 5.1 | 79.5 | 32.3 | 18.3 | 12.9 | 36.5 | Active |
| CCCCCCCOC(=O)[C@@H]1C(C=O)=Cc2cc3c(cc2[C@H]1c1cc(OC)c(OC)c(OC)c1)OCO3 | 2500 | 1000 | 1000 | 19.6 | 14.6 | 42.6 | 23.2 | 29.2 | 25.3 | 29.6 | 15.9 | 82.3 | 16.7 | 0.4 | 0.6 | inactive |
